# STAT1 activator = activators of IFN-gamma induced STAT1 signaling; NIH 3T3 STAT1-luciferase reporter, luminescence; 100% = IFN-gamma alone, no compound; activation (% of control), % at 5.5 µM; 2.6% of 200,000 active;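 active = activation above the screen-wide mean activation plus 3 SD, cut at about 130% in these data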;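 also: raw ratio to IFN-gamma control signal so 100% means no change and 0% no light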
# FLuc inh counter = Photinus pyralis luciferase inhibition counter-screen | P08659 | 1.5% of 200,000 active | inhibition, % at 10 µM | ATPLite firefly luciferase biochemical luminescence, 10 min;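 active = inhibition above about 50% when tested at 10 µM, limit read from the data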
# Target sequence (P08659 whole entry, looked up): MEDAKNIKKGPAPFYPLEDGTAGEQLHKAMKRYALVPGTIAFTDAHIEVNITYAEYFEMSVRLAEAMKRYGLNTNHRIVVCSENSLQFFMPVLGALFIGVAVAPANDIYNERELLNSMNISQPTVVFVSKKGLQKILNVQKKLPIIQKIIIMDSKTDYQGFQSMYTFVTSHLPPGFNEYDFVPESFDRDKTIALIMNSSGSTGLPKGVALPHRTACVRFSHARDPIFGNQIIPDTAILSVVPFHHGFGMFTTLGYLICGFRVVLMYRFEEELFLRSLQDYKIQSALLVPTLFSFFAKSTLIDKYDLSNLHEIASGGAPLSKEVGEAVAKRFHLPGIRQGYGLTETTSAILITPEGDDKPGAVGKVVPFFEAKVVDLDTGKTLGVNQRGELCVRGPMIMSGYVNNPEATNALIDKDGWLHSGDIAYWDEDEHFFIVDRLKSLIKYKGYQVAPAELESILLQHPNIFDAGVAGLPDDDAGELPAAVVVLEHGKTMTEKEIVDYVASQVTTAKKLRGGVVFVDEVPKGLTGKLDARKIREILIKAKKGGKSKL
# NF-kB neuron act = NF-kB expression increase, human neuronal cells; NF-kB reporter expression; stronger effect = higher value; fold change at 12.5 µM; 1.6% of 190,000 active; AID 1239; in the data active = fold change above about 3.3
# FLuc stim CS = firefly luciferase counter-screen for stimulation assays; P08659; ATPlite luciferase biochemical, luminescence, 10 min; 0 = ATP-free wells, 1 = DMSO control; activation factor at 10 µM; 200,000 tested, under 10 active; AID 1027;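 active = luciferase activation factor, scaled between plate controls, of at least 2 with compound at 10 µM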
#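 System: Luciferase/luciferin detection reagent, cell-free biochemical luciferase assay | Medium: PBS buffer for ATP | Dosing: Test compounds dosed from 2 mM stocks in 100% DMSO | Timing: 10 min at ambient temperature | Signal: Luminescence measurement of luciferase light output | Evaluation: Luciferase activation, seen as luminescence increase over controls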
# APP 5UTR inh = APP translation inhibition; SH-SY5Y APP 5'UTR-luciferase reporter, luminescence; inhibition, % at 2 µM; 0.82% of 190,000 active;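 active = inhibition above a set limit, derived from the sample mean plus 3 SD, cut at about 45% in these data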
# APP 5'UTR act = APP 5'UTR luciferase reporter activation | SH-SY5Y APP 5'UTR luciferase reporter, luminescence; zero percent = DMSO vehicle wells | activation, % at 2 µM | 1% of 190,000 active;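 active = activation above a set limit, based on mean plus 3 SD of controls, cut at about 140% in these data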
# Numbers without * were called inactive; / = no result shown. In the library only some 4.8% were active in any assay of this set; here they are far more common.
SMILES,STAT1 activator,FLuc inh counter,NF-kB neuron act,FLuc stim CS,APP 5UTR inh,APP 5'UTR act
COCCOC(=O)c1[nH]c2c(c1C)C(=O)C(C(=O)OC)C(C)C2 (configuration not stated),117,54*,2.1,0.5,-9,9
S=c1nc(-c2ccccc2Cl)n(Cc2cccnc2)c2c1CCCC2,90,-10,1.1,1.1,-16,16
O=C(Cc1c(C(=O)O)[nH]c2ccc(Cl)cc12)Nc1ccc2c(c1)OCCO2,90,-8,1.1,1.1,6,-6
CC(=O)OCCNc1cc(Sc2nc3ccccc3[nH]2)c2nonc2c1[N+](=O)[O-],93,-1,0.11,1,79*,-79
C(=Nc1ccc(Nc2ccccc2)cc1)c1ccc2ccccc2c1,107,6,1.1,0.9,33,-33
COc1ccc(Nc2nc(N)nc(CSC(=S)N3CCCCC3)n2)cc1,129*,3,1.5,1,-13,13
Cc1cc(N2CCC(C)CC2)nc2cccc(O)c12,102,3,4.5*,1,-39,39
Cc1ccc(C)c(N(CC(=O)Nc2ccc(-c3nc4ccc(C)cc4s3)cc2)S(C)(=O)=O)c1,116,0,1.1,1,-48,48
N#C/C(=C\c1ccc(OCc2ccccc2)cc1)C(N)=O,130*,5,1.9,1,-58,58
c1ccc(N2CCN(c3nnnn3-c3ccccc3)CC2)cc1,100,0,1.4,1,48*,-36
Cn1c(=O)c(/C=C/c2ccccc2)nc2ccccc21,134*,37,4.2*,0.6,-138,138*
COc1cccc(-c2noc(-c3ccc(Br)o3)n2)c1,136*,46,3.6*,0.5,-95,95
CCOC(=O)CCS(=O)(=O)c1nc(-c2ccccc2)cc(C(F)(F)F)n1,63,2,0.93,1,30,-31
Cc1cc(C(=O)Cn2nc(C(=O)O)c3ccccc3c2=O)c(C)n1-c1ccccc1,107,92*,0.78,0.1,-51,51
O=C(Nc1ccc(Cl)cn1)c1cc2ccccc2o1,125,64*,9.2*,0.4,-205,205*
Fc1ccccc1N1CCN(c2ncnc3[nH]ncc23)CC1,109,-4,3.5*,1,3,-3
COc1ccc(C(c2nnnn2Cc2cccs2)N2CCN(c3ccccc3F)CC2)cc1 (configuration not stated),104,-4,1.1,1,-12,12
Cc1ccc(N2C(=O)c3ccc(N)cc3C2=O)cc1,149*,26,3.5*,0.7,-29,29
Clc1ccc(Cc2nc(-c3cccnc3)no2)cc1,108,-2,1.3,1,13,-13
Cc1cccc2nc(-c3ccco3)c(Nc3ccccc3)n12,99,-1,1.1,1,-5,5
CCc1ccc(C(=O)COC(=O)c2cccc(N3C(=O)c4c(C)nc5ccccc5c4C3=O)c2)cc1,106,51*,1.2,0.5,-113,113
CCOC(=O)c1cc([N+](=O)[O-])c([N+](=O)[O-])cc1NC(C)=O,92,-1,0.19,1,9,-9
Cc1nc(NC(=O)c2cccc(-c3cc4ccccc4oc3=O)c2)ccc1Br,114,-6,2,1.1,-2,2
O=C(CCCSc1nnnn1-c1cccc2ccccc12)c1ccc(F)cc1,87,0,1,1,-13,13
CCCC(O)(CCN(C)C)c1ccc(OC)cc1 (configuration not stated),96,-5,1.1,1.1,-12,12
SMILES,STAT1 activator,FLuc inh counter,NF-kB neuron act,FLuc stim CS,APP 5UTR inh,APP 5'UTR act
S=C(Nc1ccccc1)Nc1cc(Cl)ccc1Oc1ccccc1,108,-3,1.2,1,2,-2
O=c1cc(-c2ccccc2)[nH]c2cc(Cl)ccc12,106,0,1.1,1,95*,-95
O=c1oc(Nc2cccc(F)c2)nc2ccccc12,112,2,2.2,1,-68,68
O=C(NNC(=O)c1cccc(-n2cnnn2)c1)c1ccccc1,108,-2,1.3,1,0,0
COc1ccc(-c2noc(-c3ccccc3-c3ccccc3)n2)cc1,101,-4,0.88,1,-7,7
Cc1ccc(/C(N)=N/OC(=O)Cc2cccs2)cc1,150*,15,2.7,0.9,-108,108
O=C(NNC(=S)Nc1ccc(Cl)cc1)c1cccs1,131*,8,1.8,0.9,-53,53
Nc1nnnn1/N=C/C(Br)=C/c1ccccc1,108,2,1.3,1,91*,-91
